Screening data from PubChem BioAssay.
MPTP inh – permeability transition pore inhibition. isolated mouse mitochondria, Ca2+ swelling absorbance, 30 min. inhibition, % at 10 µM. AID 602449. 360,000 compounds, 1.4% hits;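 active means inhibition of 50% or more, scaled per plate between neutral and stimulator controls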
GRIN3A LBD mod – modulates the human NR3A ligand-binding domain. 340,000 compounds, 2.5% hits. NR3A LBD differential scanning fluorimetry, Tm shift; 0% = protein alone, 100% = glycine-bound protein. Tm shift relative to glycine control, % at 25 µM. AID 1259313;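 active means melting temperature shift of at least 10% of the positive control shift, at one fixed dose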
ADAM17 inh – ADAM17 inhibition, QFRET primary screen; P78536; recombinant ADAM17, EDANS/DABCYL FRET peptide cleavage; inhibition, % at 6.95 µM; 370,000 compounds, 0.83% hits; AID 720648;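 active means inhibition above the mean of compounds lying between control limits plus 3 SD, set per campaign, cut at about 8.5% in these data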
ADAM10 inh – inhibitors of human ADAM10. O14672. recombinant ADAM10, EDANS/DABCYL FRET peptide cleavage, 3 h. inhibition, % at 7 µM. 370,000 compounds, 0.62% hits;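 active means inhibition above a per-campaign cutoff equal to the mean of compounds falling between control-based bounds plus 3 SD, cut at about 20% in these data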
Target sequence (O14672 214-748 limits assumed): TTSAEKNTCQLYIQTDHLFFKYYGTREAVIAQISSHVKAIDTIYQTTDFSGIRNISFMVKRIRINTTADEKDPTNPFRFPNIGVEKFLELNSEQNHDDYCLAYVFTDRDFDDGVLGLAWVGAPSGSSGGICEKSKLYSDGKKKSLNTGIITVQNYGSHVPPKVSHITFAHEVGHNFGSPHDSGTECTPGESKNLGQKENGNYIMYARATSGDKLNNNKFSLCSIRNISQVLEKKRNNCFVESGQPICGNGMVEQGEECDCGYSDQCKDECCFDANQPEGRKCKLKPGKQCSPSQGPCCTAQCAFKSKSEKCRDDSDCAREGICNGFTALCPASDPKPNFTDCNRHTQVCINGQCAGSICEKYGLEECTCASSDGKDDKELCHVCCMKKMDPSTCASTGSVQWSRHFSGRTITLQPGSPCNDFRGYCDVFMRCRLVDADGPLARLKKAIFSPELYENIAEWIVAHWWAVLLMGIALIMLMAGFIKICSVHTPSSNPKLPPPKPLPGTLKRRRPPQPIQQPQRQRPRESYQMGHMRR
MT1-MMP act inh – MT1-MMP (human) activation inhibition | P50281 | HT1080 RFP-PRO-GFP cells, GFP/RFP ratio fluorescence, overnight; percent of plate control window, DMSO zero | GFP/RFP ratio change, % at 20 µM | 360,000 compounds, 0.061% hits | AID 651647;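 active means GFP/RFP ratio change of at least 30% with cell ATP level not reduced by more than half and red fluorescence within 50% of control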
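Test system: HT1080 cells expressing an RFP-PRO-GFP fluorescent reporter construct / Compound dosing: single-point 20 µM compound, 1% DMSO / Schedule: cells overnight before dosing, compound overnight, 37 °C, 5% CO2 / Evaluation: GFP/RFP fluorescence ratio / Control set: DMSO and RFP-L50D-GFP cell wells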
SKN-1 block – C. elegans SKN-1 inhibition; inhibition, % at 21.8 µM; 360,000 compounds, 0.49% hits; AID 624304; C. elegans VP596 Pgst-4::GFP/RFP ratio, acrylamide-induced, 24 h;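 active means interference check ratio from 0.5 to 1.5 plus GFP to RFP signal ratio inhibition reaching or exceeding a fixed threshold, cut at about 30% in these data, passing the limit was not always enough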
Numbers stand for hits; – = inactive; · = no result given. Sampled rows, rich in hits. Any-hit rate of the full collection: about 4.7%.

SMILES | MPTP inh | GRIN3A LBD mod | ADAM17 inh | ADAM10 inh | MT1-MMP act inh | SKN-1 block
Cc1ccccc1-c1nc(-c2ccc(NC(=O)c3ccc(Br)o3)cc2)no1 | – | 29 | – | – | – | –
COc1ccc(Cl)cc1-n1c(C)cc(C=O)c1C | – | – | – | – | – | –
COc1cc(CNn2c(C)n[nH]c2=S)cc(Cl)c1OCc1ccc(F)cc1 | – | – | – | – | – | –
CC(=O)Nc1nnc(SCC(=O)c2ccc3c(c2)Cc2ccccc2-3)s1 | – | 15 | – | – | – | –
CCOc1ccc(C(=O)Nc2nnc(NC(=S)Nc3ccccc3)s2)cc1 | – | 34.5 | – | – | – | –
COc1ccc(CNC(=O)CN(CCC(C)C)S(=O)(=O)c2ccc3c(c2)OCCO3)cc1 | – | 153.6 | – | – | – | –
COc1ccc2nc(NC(=O)CSc3nc4ccccc4o3)sc2c1 | – | 15 | – | – | – | –
C(=C\c1nccc2c1[nH]c1ccccc12)/c1ccccc1 | – | 16 | – | – | – | –
Cc1ccc(C(=O)OCC(=O)NCc2ccco2)cc1 | – | 10.2 | – | – | – | –
O=C(N/N=C/c1ccccc1O)c1ccncc1 | – | 21 | – | – | – | –
COc1ccc(NC(=O)Nc2ccccc2F)cc1Cl | – | 20.3 | – | – | – | –
Cc1cc(N/N=C/c2ccc(O)cc2O)nc(-c2ccccc2O)n1 | – | 35 | · | · | – | –
COc1cc2c3cc1Oc1cc(ccc1O)C[C@@H]1c4c(cc(OC)c(O)c4Oc4ccc(cc4)C[C@@H]3N(C)CC2)CC[N+]1(C)C | · | · | – | – | · | ·
COc1cc(C(=O)ONC(=O)c2ccc(OC(F)F)cc2)cc(OC)c1OC | – | – | – | – | – | –
CCN1C(c2ccccc2)=C(c2ccccc2)S/C1=C\C=C1/SC(=S)N(C)C1=O | – | – | – | – | – | 49.6
Cc1ccc(S(=O)(=O)NCCCC(=O)O)cc1 | – | – | – | – | – | –
O=c1cc(-c2ccccc2Cl)c2c([nH]1)CCC2 | – | – | – | – | – | 66.5
CCn1c(C(C)NC(=O)c2cccs2)n[nH]c1=S (stereo not drawn) | – | 10 | – | – | – | –
Cc1ccc(CNc2nc(NCC3CC3)nc3ccsc23)c(C)c1 | – | · | – | – | – | –
O=C(Cn1ccc(C(F)(F)F)n1)NNC(=O)c1ccco1 | – | 293 | – | – | – | –
Cc1cc(-c2nc3cc(F)ccc3s2)ccc1N | – | 13.0 | – | – | – | 83.2
CC1CCCCN1Cc1c(O)ccc2c(=O)c(-c3nc4ccccc4s3)c(N)oc12 (stereo not drawn) | – | – | – | – | – | 81
COc1ccc(C(=O)Nc2cc(-c3ccc(C)cc3)no2)cc1 | – | 11 | – | – | – | –
O=C(CNC(=S)N(Cc1ccccc1)Cc1ccccc1F)NCc1ccc(Cl)cc1 | – | – | – | – | – | –
O=C(COC(=O)c1cc(Cl)ccc1Cl)NC1CCCC1 | – | – | – | – | – | –
SMILES | MPTP inh | GRIN3A LBD mod | ADAM17 inh | ADAM10 inh | MT1-MMP act inh | SKN-1 block
S=C(NCc1ccccn1)Nc1cccc(Cl)c1 | – | – | – | – | – | –
COc1ccccc1CNS(=O)(=O)c1ccc(Br)s1 | – | – | – | – | – | –
Cc1nc(-c2ccccn2)sc1C(=O)Nc1ccc(Cl)c(Cl)c1 | – | 26 | – | – | – | –
CSc1cccc(NC(=O)c2[nH]c(C)c(C(C)=O)c2C)c1 | – | – | – | – | – | –
COc1cccc(COc2ccc3ccc(=O)oc3c2)c1 | – | – | – | – | – | –
COc1cccc(NC(=O)/C=C/c2ccc([N+](=O)[O-])cc2)c1 | – | – | – | – | – | –
COc1ccc(/C(N)=N/OC(=O)Cc2ccc(C)cc2)cc1 | – | – | – | – | – | –
COc1cc(OC)cc(C(=O)Nc2ccc(S(=O)(=O)Nc3cnc4ccccc4n3)cc2)c1 | – | – | – | – | – | –
COc1cccc(OC)c1C(=O)Nc1ccc2c(c1)CCCN2S(=O)(=O)c1ccc(C)cc1 | – | – | – | – | – | –
N#CCC(=O)N/N=C/c1c2ccccc2cc2ccccc12 | – | – | – | – | – | –
CCCCSc1nnc(-c2ccc(C)cc2)n1C | – | – | – | – | – | –
O=C(N/N=C/c1ccc(O)cc1)c1csc2ccccc12 | – | 23 | – | – | – | –
O=C(NC(=S)Nc1nc(-c2ccc(Br)cc2)cs1)c1ccco1 | – | 30 | – | – | – | –
O=C(N/N=C/c1cccc(OC(=O)c2cccc(Br)c2)c1)c1cccnc1 | – | – | – | – | – | –
CNC(=S)Nc1cccc([N+](=O)[O-])c1 | – | – | – | – | – | –
COc1ccc(CCNC(=O)/C(C#N)=C/c2ccc(OCC(=O)NCC3CCCO3)cc2)cc1OC (stereo not drawn) | – | 14 | – | – | – | –
N=c1c(S(=O)(=O)c2ccccc2)cc2c(=O)n3ccccc3nc2n1CCCN1CCOCC1 | – | – | – | – | – | –
O=C1OCCN1C(=O)[C@H]1[C@H](c2ccc(Cl)cc2)C(c2ccccc2)=NN1c1ccccc1 | – | – | – | – | – | –
Cc1ccc2c(c1)N(CC(=O)NC1CCCC(C)C1C)C(=O)c1cccnc1O2 (stereo not drawn) | – | – | – | – | – | –
O=C(CCc1ccc(S(=O)(=O)N2CCOCC2)cc1)N1CCCC1 | – | – | – | – | – | –
O=C(N/N=C/c1c[nH]c2ccccc12)c1cc(-c2ccccc2)n[nH]1 | – | 30.9 | – | – | – | –
COc1ccc(Cl)cc1C(=O)O/N=C(\N)c1ccncc1 | – | 11 | – | – | – | –
Cc1ccc(C(=O)Nc2ccc3[nH]c(=O)[nH]c3c2)c(C)c1 | – | – | – | – | – | –
CCCCNC(=S)NC(=O)c1ccccc1Br | – | – | – | – | – | –
Cc1ccc(-c2c(C)sc(=NC(=O)c3ccco3)n2C)cc1 | – | – | – | – | – | –
SMILES | MPTP inh | GRIN3A LBD mod | ADAM17 inh | ADAM10 inh | MT1-MMP act inh | SKN-1 block
Cc1ccc(O)c(NC(=S)NC(=O)/C=C/c2ccco2)c1 | – | – | – | – | – | –
O=C(O)c1ccc(CSc2nc(-c3ccccc3)cc(C(F)(F)F)n2)cc1 | – | – | – | – | – | –
COc1ccc(CN(C)S(=O)(=O)c2nnc(NC(=O)c3cccc(OC)c3)s2)cc1 | – | – | – | – | – | –
O=C(Nc1nnc(CSCc2ccc(F)cc2)s1)c1cccc([N+](=O)[O-])c1 | – | – | – | – | – | –
COc1ccc(S(=O)(=O)N2CCN(c3c(C)cccc3C)CC2)cc1OC | – | – | – | – | – | –
O=C(Nc1ccc(NC(=O)c2ccccc2O)cc1)Nc1ccc(F)cc1F | – | 31 | – | – | – | –
COc1ccc2c(c1)Cc1sc(NC(=O)c3ccccc3)nc1-2 | – | 10.1 | – | – | – | 42.5
